The values that follow come from PMC2913166 (Molecular pharmaceutics, 2009).

For orientation: Km means the substrate concentration at which the rate is half of its maximum.

Values joined by “and” are separate entries in the source; they are usually repeats but may differ in a detail not shown here. Equal values may be shown once. “Also recorded” adds a separate entry of the source. K(Me2NCp) = not defined here; CbOH = not defined here Bounds are passed on as bounds.

The conditions of data set [1]: dissolved in 100% DMSO; reference value used for comparison; cited from earlier work.
A further data set deals with caspase-3. The conditions noted are these: cited from earlier work; for Km: read-out: KM of standard substrate.
In another data set the test system is A549 cells. Format: cell-based, human. Conditions: 5 μM paclitaxel for 2 h; read out by fluorescence of 5. A digest of the protocol: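 A549 cells were grown in Ham's F12K with 10% FBS and penicillin/streptomycin at 37°C, 5% CO2, seeded at 1×10^5/well in chamber slides overnight. Cells were loaded with 10 μM probe using GeneJuice in Opti-MEM for 24 h at 37°C. Paclitaxel was given for 2 h at 37°C, then three PBS washes. NIR confocal imaging (785 nm laser) read mean cytoplasmic intensity (Ex/Em 785/805–830) in 12 cells; mean ± SD, t-test.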

Data set [2] addresses T1, recombinant human caspase-3 (Homo sapiens, UniProt P42574).
T1 sequence (P42574 29-175 limits assumed): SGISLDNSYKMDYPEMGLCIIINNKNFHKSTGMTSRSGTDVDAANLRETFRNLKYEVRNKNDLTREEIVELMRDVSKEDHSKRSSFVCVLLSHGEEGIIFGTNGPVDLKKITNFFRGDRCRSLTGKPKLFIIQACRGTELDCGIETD
T1 sequence (P42574 176-277 limits assumed): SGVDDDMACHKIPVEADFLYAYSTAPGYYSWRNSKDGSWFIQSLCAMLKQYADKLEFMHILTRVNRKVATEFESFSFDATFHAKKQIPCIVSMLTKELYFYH
Briefly: Caspase-3 enzyme kinetics of the NIR substrates. Format: biochemical. The gist of the method: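 Active sites were titrated with Ac-DEVD-pNA (2.5–50 μM, 25°C, absorbance […] nm). Substrate (0.5–100 μM; DMSO stock) hydrolysis was followed by NIR fluorescence (ex 785/em 805 nm) over time. Linear slope ÷ complete-hydrolysis fluorescence × [S] gave vo, fitted to Michaelis–Menten. kcat/KM was computed; ± SEM.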

A short description of data set [3]: Absorption and fluorescence spectroscopy, quantum yield. The conditions noted are these: for λabs max / λem max / Quantum yield: 20% DMSO in water; for λabs max / λem max: room temperature; for Quantum yield: relative to ICG in DMSO, QY=0.12. Format: physicochemical. A digest of the protocol: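 Test compounds dissolved in spectral-grade DMSO, diluted in 20% DMSO/water, and read at room temperature. Fluorescence was excited at 700 nm with 5 nm slits, keeping absorbance below 0.1. Molar absorptivity was averaged from three-point measurements at the absorption maximum. Quantum yield was taken relative to ICG in 100% DMSO. Probe in assay buffer was split: one half diluted with water to 1 mL, the other cleaved by caspase-3, then diluted likewise.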

Data set [4] in a line: Fluorescence lifetime measurement. Format: physicochemical. Conditions: 20% DMSO/water, excitation 773 nm, detection 820 nm, room temperature. A digest of the protocol: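 TCSPC used a 773 nm pulsed LED source at 1 MHz, with detection at 90°. Counts were binned at 6.88 ps/channel until the peak reached 10,000, on a 50 ns scale. Instrument response came from Rayleigh scatter of 0.03% Ludox-40. Decays in 20% DMSO/water were fitted to two exponentials, discarding components contributing <3%.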

For the molecule `CC1(C)C(/C=C/C=C/C=C/C=C2\N(CCCCS(=O)(=O)O)c3ccc4ccccc4c3C2(C)C)=[N+](CCCCS(=O)(=O)[O-])c2ccc3ccccc3c21` [ICG, indocyanine green], in data set [1], the “Fluorescence quantum yield of the standard” value is listed as 0.12.

In the case of Ac-DEVD-AMC, in the data set on caspase-3, the “kcat of standard substrate” value was 0.75 s⁻¹ and the Km is 9.7 µM.

In the case of Ac-DEVD-pNA, in the data set on caspase-3, the “kcat of standard substrate” value is 2.4 s⁻¹ and the Km was 11 µM.

In the case of `CC(=O)O[C@H]1C(=O)[C@@]2(C)[C@H]([C@H](OC(=O)c3ccccc3)[C@]3(O)C[C@H](OC(=O)[C@H](O)[C@@H](NC(=O)c4ccccc4)c4ccccc4)C(C)=C1C3(C)C)[C@]1(OC(C)=O)CO[C@@H]1C[C@@H]2O` [paclitaxel], the “Activation of caspase-3 in A549 cells” value in the data set with A549 cells is on record as “sufficient to activate caspase-3”.

Regarding “AcGK(Me2NCp)-DEVD-APK(CbOH)-NH2 ({Ac-Gly-K(Me2NCp)}-DEVDAPK(CbOH)-NH2; reading uncertain; also: printed as AcGK(Me2NCp)-DEVD-APK(CbOH)-NH2) [Compound 5]”, the “kcat (turnover number)” value in data set [2] (5 (0.5 to 100 μM) with caspase 3 (290 pM), 10 mM PIPES pH 7.4, 2 mM EDTA, 0.1% CHAPS, 5 mM DTT, triplicate, λex=785 nm, λem=805 nm, ± standard error of the mean, SEM) is 1.02 ± 0.06 s⁻¹. Also, the “Cleavage (hydrolysis) by caspase-3, in words” value in data set [2] (assay buffer pH 7.4, recombinant human caspase-3) was “cleaved more readily than 4; also recorded: readily cleaved”. Further, the “kcat/KM (catalytic efficiency)” value in data set [2] (caspase-3, computed from kcat and KM) was 68000 M⁻¹ s⁻¹. Moreover, the Km in data set [2] (read-out: KM (Michaelis-Menten constant), 5 (0.5 to 100 μM) with caspase 3 (290 pM), 10 mM PIPES pH 7.4, 2 mM EDTA, 0.1% CHAPS, 5 mM DTT, triplicate, λex=785 nm, λem=805 nm, ± standard error of the mean, SEM) came to 15 ± 3 µM. The “Ratio F760/F810 of emission after cleavage” value in data set [3] (5 after enzymatic cleavage by caspase-3, diluted with water) is given as 7.16. Further, in data set [3], the λabs max was 759 nm and 790 nm; the λem max was 763 nm; the Quantum yield is on record as less than 0.001.

Take `CC1(C)C(/C=C/C=C/C=C/C=C2/N(CCC(=O)O)c3ccc4ccccc4c3C2(C)C)=[N+](CCC(=O)[O-])c2ccc3ccccc3c21` [Compound 2, cypate, reference compound]: in data set [3], the λabs max amounted to 783 nm, the λem max is reported as 808 nm and the Quantum yield turned out to be 0.031. The molecule further registered a Lifetime in data set [4] of 0.25 ns.
